# According to ChEMBL document CHEMBL1806360, “Synthesis and biological evaluation of conformationally flexible as well as restricted dimers of monastrol and related dihydropyrimidones” (Eur J Med Chem, 2011):
# Activity calls are given as the source filed them. The rule behind the calls is not given here.
# Assays:
# Nucleic Acid = experiment: Binding affinity to calf thymus DNA assessed as change in melting temperature at compound to DNA ratio of 1:5 after 18 hrs at pH 7; format: nucleic-acid assay; conditions: Bos taurus
# Outline: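 Thermal melting of calf thymus DNA in 10 mM sodium phosphate with 1 mM Na2EDTA, pH 7.00. Compound was added from DMSO stock at a fixed 1:5 compound:DNA molar ratio. The mix was incubated 18 h at 37 °C, then A260 was monitored while heating at 1 °C/min over 40–90 °C. ΔTm is relative to DNA alone.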
# A-431 = experiment: Cytotoxicity against human A431 cells after 48 hrs by MTT assay; format: functional, cell-based; conditions: A-431, 48 h
# Outline: (§1)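 MTT assay. Medium with 10% FBS and 2 mM L-glutamine was DMEM for A431 and Colo-205, RPMI for A549, and MEM for MCF-7. Cultures were preincubated 24 h at 37 °C, 5% CO2. 1 × 10⁴ cells (trypan blue count) were exposed to 200, 100, 50, 25 and 10 concentration levels for 48 h at 37 °C. MTT was added for 4 h, formazan dissolved in DMSO, and A570 read. IC50 was curve-fitted from viability versus untreated cells, three experiments.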
# A549 = experiment: Cytotoxicity against human A549 cells after 48 hrs by MTT assay; format: functional, cell-based; conditions: A549, 48 h; outline: as §1
# COLO 205 = experiment: Cytotoxicity against human COLO205 cells after 48 hrs by MTT assay; format: functional, cell-based; conditions: COLO 205, 48 h; outline: as §1
# [1] = target: T1, Kinesin-like protein KIF11 (Homo sapiens, UniProt P52732); experiment: Inhibition of HsEg5
# T1 sequence (P52732 whole entry): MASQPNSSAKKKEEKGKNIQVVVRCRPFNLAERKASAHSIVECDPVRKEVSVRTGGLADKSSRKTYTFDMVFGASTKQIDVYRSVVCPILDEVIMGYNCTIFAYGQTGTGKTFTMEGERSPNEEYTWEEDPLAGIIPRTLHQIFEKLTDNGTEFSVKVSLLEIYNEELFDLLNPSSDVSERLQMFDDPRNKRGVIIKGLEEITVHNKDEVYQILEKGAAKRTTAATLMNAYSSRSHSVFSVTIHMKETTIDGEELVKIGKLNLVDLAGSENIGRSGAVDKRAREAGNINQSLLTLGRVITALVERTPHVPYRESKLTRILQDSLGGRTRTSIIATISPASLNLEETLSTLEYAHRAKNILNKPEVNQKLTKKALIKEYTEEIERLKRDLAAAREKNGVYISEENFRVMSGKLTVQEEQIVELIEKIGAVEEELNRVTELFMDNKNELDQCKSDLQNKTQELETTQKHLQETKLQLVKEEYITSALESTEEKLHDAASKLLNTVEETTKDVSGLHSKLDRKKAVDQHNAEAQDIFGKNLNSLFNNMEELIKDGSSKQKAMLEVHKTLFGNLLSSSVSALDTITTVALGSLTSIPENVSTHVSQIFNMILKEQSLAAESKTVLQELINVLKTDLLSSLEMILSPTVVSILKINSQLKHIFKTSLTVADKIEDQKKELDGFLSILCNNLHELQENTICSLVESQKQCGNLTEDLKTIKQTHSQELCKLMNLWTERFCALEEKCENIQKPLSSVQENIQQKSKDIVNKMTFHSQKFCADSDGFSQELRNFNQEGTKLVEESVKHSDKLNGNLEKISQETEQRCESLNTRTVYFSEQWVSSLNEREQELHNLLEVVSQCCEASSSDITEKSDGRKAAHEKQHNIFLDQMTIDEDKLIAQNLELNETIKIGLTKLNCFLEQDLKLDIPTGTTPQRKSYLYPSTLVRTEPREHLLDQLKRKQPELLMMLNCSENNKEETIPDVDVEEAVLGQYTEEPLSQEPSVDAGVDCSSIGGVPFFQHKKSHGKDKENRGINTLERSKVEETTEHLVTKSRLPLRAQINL
# MCF7 = experiment: Cytotoxicity against human MCF7 cells after 48 hrs by MTT assay; format: functional, cell-based; conditions: MCF7, 48 h; outline: as §1
# [2] = tested on: Staphylococcus epidermidis; experiment: Antibacterial activity against Staphylococcus epidermidis assessed as zone of inhibition at 50 ug/ml by agar plate method; format: functional, organism-based
# Outline: (§2)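 Well diffusion on Mueller-Hinton agar. Inoculum from 3–5 colonies was grown in nutrient broth and adjusted to 0.5 McFarland (about 1 × 10⁸ CFU/mL), then swabbed over the plate. Compounds were dissolved in DMSO and added to duplicate 6 mm wells. Plates were incubated 18 h at 37 °C, and inhibition zone diameter was read to the nearest mm. Ciprofloxacin was the positive control and DMSO the negative control.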
# Escherichia coli [3] = experiment: Antibacterial activity against Escherichia coli assessed as zone of inhibition at 50 ug/ml by agar plate method; format: functional, organism-based; outline: as §2
# Escherichia coli [4] = experiment: Antibacterial activity against Escherichia coli assessed as zone of inhibition at 100 ug/ml by agar plate method; format: functional; conditions: read-out: IZ; outline: as §2
# HT-29 = experiment: Cytotoxicity against human HT-29 cells after 48 hrs by MTT assay; format: functional, cell-based; conditions: HT-29, 48 h
# Pseudomonas aeruginosa [5] = experiment: Antibacterial activity against Pseudomonas aeruginosa assessed as zone of inhibition at 50 ug/ml by agar plate method; format: functional; conditions: read-out: IZ; outline: as §2
# Klebsiella pneumoniae [6] = experiment: Antibacterial activity against Klebsiella pneumoniae assessed as zone of inhibition at 100 ug/ml by agar plate method; format: functional; conditions: read-out: IZ; outline: as §2
# [7] = tested on: Staphylococcus epidermidis; experiment: Antibacterial activity against Staphylococcus epidermidis assessed as zone of inhibition at 100 ug/ml by agar plate method; format: functional; conditions: read-out: IZ; outline: as §2
# Staphylococcus aureus [8] = experiment: Antibacterial activity against Staphylococcus aureus assessed as zone of inhibition at 100 ug/ml by agar plate method; format: functional; conditions: read-out: IZ; outline: as §2
# Klebsiella pneumoniae [9] = experiment: Antibacterial activity against Klebsiella pneumoniae assessed as zone of inhibition at 50 ug/ml by agar plate method; format: functional, organism-based; outline: as §2
# Bacillus subtilis [10] = experiment: Antibacterial activity against Bacillus subtilis assessed as zone of inhibition at 50 ug/ml by agar plate method; format: functional, organism-based; outline: as §2
# Staphylococcus aureus [11] = experiment: Antibacterial activity against Staphylococcus aureus assessed as zone of inhibition at 50 ug/ml by agar plate method; format: functional; conditions: read-out: IZ; outline: as §2
# Pseudomonas aeruginosa [12] = experiment: Antibacterial activity against Pseudomonas aeruginosa assessed as zone of inhibition at 100 ug/ml by agar plate method; format: functional; conditions: read-out: IZ; outline: as §2
# Bacillus subtilis [13] = experiment: Antibacterial activity against Bacillus subtilis assessed as zone of inhibition at 100 ug/ml by agar plate method; format: functional; conditions: read-out: IZ; outline: as §2
SMILES,ΔTm (Nucleic Acid) [°C],IC50 (A-431) [µg/mL],IC50 (A549) [µg/mL],IC50 (COLO 205) [µg/mL],IC50 [1] [µM],IC50 (MCF7) [µg/mL],Activity [2],Activity (Escherichia coli [3]),zone of inhibition at 100 µg/mL (Escherichia coli [4]) [mm],IC50 (HT-29) [µg/mL],zone of inhibition at 50 µg/mL (Pseudomonas aeruginosa [5]) [mm],zone of inhibition at 100 µg/mL (Klebsiella pneumoniae [6]) [mm],zone of inhibition at 100 µg/mL [7] [mm],zone of inhibition at 100 µg/mL (Staphylococcus aureus [8]) [mm],Activity (Klebsiella pneumoniae [9]),Activity (Bacillus subtilis [10]),zone of inhibition at 50 µg/mL (Staphylococcus aureus [11]) [mm],zone of inhibition at 100 µg/mL (Pseudomonas aeruginosa [12]) [mm],zone of inhibition at 100 µg/mL (Bacillus subtilis [13]) [mm]
CCOC(=O)C1=C(C)NC(=S)NC1c1cccc(O)c1 (stereo not drawn) [MONASTROL],0,53,118,164,14,45,,,,,,,,,,,,,
CCOC(=O)C1=C(C)NC(=S)NC1c1ccc(OCCCCCOc2ccc(C3NC(=S)NC(C)=C3C(=O)OCC)cc2OC)c(OC)c1 (stereo not drawn),,124,> 200,113,,180,inactive,inactive,10,> 200,12,10,10,19,inactive,inactive,10,20,8
